Reference: ChEMBL document CHEMBL1145287, “Docking and 3-D QSAR studies on indolyl aryl sulfones. Binding mode exploration at the HIV-1 reverse transcriptase non-nucleoside binding site and design of highly active N-(2-hydroxyethyl)carboxamide and N-(2-hydroxyethyl)carbohydrazide derivatives” (J Med Chem, 2005)

How the values were obtained:
Details in all cases: Homo sapiens
MT4 [1] = assay: Concentration required for 50% protection of infected MT-4 cells from wtIIIB-HIV-1-induced cytopathogenicity was determined by the MTT method; format: functional, cell-based
How it was run: (§1)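 MT-4 cells (1 × 10⁴/well, RPMI 1640 with 10% FCS, 37 °C, 5% CO₂) were infected with HIV-1 IIIB (H9/IIIB supernatant) at an inoculum causing complete cytopathicity by day 4, across graded compound concentrations. Viability was read by MTT, with cytotoxicity run in parallel on mock-infected cells. Concentration giving 50% protection reported as the mean of three experiments.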

MT4 [2] = assay: Protection of infected MT-4 cells from wtIIIB-HIV-1-induced cytopathogenicity; format: functional, cell-based; how it was run: as §1
C8166 [3] = assay: Concentration required to reduce the amount of p24 by 90% in C8166 cells infected with an efavirenz-resistant strain EFVR; format: functional
How it was run: (§2)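 C8166 cells (1 × 10⁴/well) with serial compound dilutions (200 mM DMSO stock diluted in medium), infected with K103R/V179D/P225H virus selected from IIIB by passage in C8166 cells with efavirenz up to 2 μM (stock 3.0 × 10⁵ CCID₅₀/mL); 37 °C incubation; p24 measured by immunoenzymatic kit; value = concentration giving 90% p24 reduction.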

MT4 [4] = assay: Compound concentration required to achieve 50% protection of infected MT-4 cells from K103N-Y181C strain was determined by the MTT method; format: functional, cell-based
How it was run: (§3)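 MT-4 cells (1 × 10⁴/well, RPMI 1640 + 10% FCS) exposed to serial compound dilutions (200 mM DMSO stock diluted in medium), infected with enough virus to give full cytopathicity by day 4; wt IIIB from H9/IIIB supernatant, Y181C and K103N–Y181C from NNRTI-selected passages.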

C8166 [5] = assay: Compound concentration required to reduce the amount of p24 by 90% in C8166 cells infected with an efavirenz-resistant strain EFVR carrying mutations K103R, V179D, and P225H; format: functional; how it was run: as §2
MT4 [6] = assay: Concentration required to achieve 50% protection of infected MT-4 cells from K103N-Y181C; format: functional, cell-based; how it was run: as §3
C8166 [7] = assay: Concentration required to reduce the amount of p24 by 90% in wtIIIB-HIV-1-infected C8166 cells; format: functional
How it was run: (§4)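 Acute infection of C8166 cells (1 × 10⁴/well, RPMI 1640 with 10% FCS, 37 °C, 5% CO₂) by HIV-1 IIIB from persistently infected H9/IIIB supernatant, with a virus inoculum sized to cause complete cytopathicity at day 4, in the presence of serially diluted compound (DMSO stock diluted in medium). p24 antigen was measured by immunoenzymatic kit. Concentration giving 90% reduction of p24 reported.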

C8166 [8] = assay: Compound concentration required to reduce the amount of p24 by 90% in wtIIIBinfected C8166 cells; format: functional; how it was run: as §4
MT4 [9] = assay: Concentration required to achieve 50% protection of infected MT-4 cells from Y181C-HIV-1 strain; format: functional, cell-based; how it was run: as §3
MT4 [10] = assay: Compound concentration required to achieve 50% protection of infected MT-4 cells from Y181C strain was determined by the MTT method; format: functional, cell-based; how it was run: as §3

SMILES	EC50 (MT4 [2])	also measured
Cc1ccc(S(=O)(=O)c2c(C(=O)NCCO)[nH]c3ccc(Cl)cc23)c(C)c1		EC50 (MT4 [1]): 10 nM
CCOC(=O)C(=O)c1cc2ccccc2n1S(=O)(=O)c1cc(Cl)ccc1[N+](=O)[O-]	> 100000 nM	
CCOC(=O)c1[nH]c2ccccc2c1Sc1ccccc1N	> 200000 nM	
CCOC(=O)C(=O)c1cc2cc(Cl)ccc2n1S(=O)(=O)c1ccc(Cl)cc1	> 200000 nM	
NC(=O)c1c(C=O)n(S(=O)(=O)c2ccccc2)c2ccccc12	> 32000 nM	
CCOC(=O)C(=O)c1cc2cc(Cl)ccc2n1S(=O)(=O)c1cc(Cl)ccc1[N+](=O)[O-]	> 31000 nM	
CC(C)OC(=O)c1c(C=O)n(S(=O)(=O)c2ccccc2)c2ccc(Cl)cc12	> 200000 nM	
Cc1ccc(S(=O)(=O)c2c(C(=O)NN)[nH]c3ccc(Cl)cc23)cc1	50 nM	
NC(=O)c1[nH]c2ccccc2c1S(=O)(=O)c1ccccc1	180 nM	
NNC(=O)c1[nH]c2ccc(Cl)cc2c1Sc1ccc(F)cc1	5000 nM	
NNC(=O)c1[nH]c2ccc(Cl)cc2c1S(=O)(=O)c1ccc(Cl)cc1	190 nM	
NNC(=O)c1[nH]c2ccccc2c1S(=O)(=O)c1ccccc1	530 nM	
NNC(=O)c1[nH]c2ccc(Cl)cc2c1Sc1ccc(Cl)cc1	10000 nM	
NC(=O)c1[nH]c2ccc(Cl)cc2c1S(=O)(=O)c1c(Cl)cccc1Cl	100 nM	
NC(=O)c1[nH]c2ccccc2c1Sc1cc(Cl)ccc1N	9000 nM	
Cc1cc(C)cc(S(=O)(=O)c2c(C(=O)NN)[nH]c3ccc(Cl)cc23)c1	130 nM	
NC(=O)c1[nH]c2ccc(Cl)cc2c1S(=O)(=O)c1ccc(F)cc1	14 nM	
NNC(=O)c1[nH]c2ccc(Cl)cc2c1S(=O)(=O)c1ccccc1	10 nM	
Cc1ccc(Sc2c(C(=O)NN)[nH]c3ccc(Cl)cc23)cc1	1500 nM	
CC(C)(C)c1ccc(Sc2c(C(N)=O)[nH]c3ccc(Cl)cc23)cc1	8000 nM	
Cc1cccc(S(=O)(=O)c2c(C(N)=O)[nH]c3ccc(Cl)cc23)c1	1 nM	

SMILES	EC50 (MT4 [2])	also measured
NNC(=O)c1[nH]c2ccc(Cl)cc2c1Sc1ccccc1	550 nM	
Cc1cc(C)cc(S(=O)(=O)c2c(C(N)=O)[nH]c3ccc(Br)cc23)c1	2 nM	
CCOC(=O)c1[nH]c2ccc(Cl)cc2c1S(=O)(=O)c1ccccc1N	> 200000 nM	
Cc1ccccc1Sc1c(C(N)=O)[nH]c2ccc(Cl)cc12	300 nM	
NC(=O)c1[nH]c2ccc(Cl)cc2c1Sc1ccc(F)cc1	1400 nM	
CC(C)c1ccc(Sc2c(C(N)=O)[nH]c3ccc(Cl)cc23)cc1	1900 nM	
Cc1ccccc1S(=O)(=O)c1c(C(N)=O)[nH]c2ccc(Cl)cc12	1 nM	
CCOC(=O)c1[nH]c2ccc(Cl)cc2c1S(=O)(=O)c1cc(Cl)ccc1N	1900 nM	
CC(=O)c1ccc2[nH]c(C(N)=O)c(S(=O)(=O)c3cc(C)cc(C)c3)c2c1	15 nM	
NNC(=O)c1[nH]c2ccc(Cl)cc2c1S(=O)(=O)c1ccc(F)cc1	320 nM	
CCOC(=O)c1[nH]c2ccc(Cl)cc2c1Sc1ccccc1N	2300 nM	
Cc1ccc(S(=O)(=O)c2c(C(N)=O)[nH]c3ccc(Cl)cc23)cc1	3 nM	
Cc1ccc(Sc2c(C(N)=O)[nH]c3ccc(Cl)cc23)cc1	> 450 nM	
CCOC(=O)c1[nH]c2ccc(Cl)cc2c1Sc1cc(Cl)ccc1N	2500 nM	
CC(C)(C)c1ccc(S(=O)(=O)c2c(C(N)=O)[nH]c3ccc(Cl)cc23)cc1	130 nM	
NC(=O)c1[nH]c2ccc(Cl)cc2c1Sc1c(Cl)cccc1Cl	1200 nM	
Cc1cc(C)cc(S(=O)(=O)c2c(C(N)=O)[nH]c3ccc(Cl)cc23)c1	4 nM	
O=C1Nc2ccc(Cl)cc2[C@@](C#CC2CC2)(C(F)(F)F)O1 [EFAVIRENZ]		EC90 (C8166 [3]): 1800 nM; EC50 (MT4 [4]): 150 nM; EC90 (C8166 [5]): 1800 nM; EC50 (MT4 [6]): 150 nM; EC90 (C8166 [7]): 8 nM; EC90 (C8166 [8]): 8 nM
NC(=O)c1[nH]c2ccc(Cl)cc2c1S(=O)(=O)c1ccccc1 [L-737126]	1 nM	EC90 (C8166 [3]): 900 nM; EC50 (MT4 [9]): 20 nM; EC50 (MT4 [6]): 8000 nM; EC90 (C8166 [7]): 0.7 nM
Cc1ccnc2c1NC(=O)c1cccnc1N2C1CC1 [NEVIRAPINE]		EC90 (C8166 [3]): > 30000 nM; EC50 (MT4 [4]): > 30000 nM; EC50 (MT4 [9]): > 30000 nM; EC50 (MT4 [10]): > 30000 nM; EC90 (C8166 [5]): > 30000 nM; EC50 (MT4 [6]): > 30000 nM; EC90 (C8166 [7]): 120 nM; EC90 (C8166 [8]): 120 nM
